Results published in article PMC3019337 (ChemMedChem, 2010).

What was measured:
Experiment in all cases: stopped-flow CO2 hydration assay
Type in all cases: biochemical
hCA IX = hCA IX (Homo sapiens, UniProt Q16790)
How it was run: (§1)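 Enzyme-catalysed CO2 hydration was followed by stopped-flow at 557 nm with 0.2 mM phenol red in 20 mM HEPES pH 7.5 and 20 mM Na2SO4. Initial rates were taken over 10–100 s at five CO2 levels (1.7–17 mM). Enzyme was preincubated 15 min at room temperature with six inhibitor concentrations (100 µM–0.1 nM). Uncatalysed rate was subtracted; Ki came from nonlinear least squares, mean of ≥3 determinations.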

hCA IV = hCA IV (Homo sapiens, UniProt P22748)
How it was run: as §1

hCA VII = hCA VII (Homo sapiens, UniProt P43166)
How it was run: as §1

hCA II = hCA II (Homo sapiens, UniProt P00918)
How it was run: as §1

hCA VI = hCA VI (Homo sapiens, UniProt P23280)
How it was run: as §1

hCA III = hCA III (Homo sapiens, UniProt P07451)
How it was run: as §1

hCA VA = hCA VA (Homo sapiens, UniProt P35218)
How it was run: as §1

hCA XII = hCA XII (Homo sapiens, UniProt O43570)
How it was run: as §1

hCA I = hCA I (Homo sapiens, UniProt P00915)
How it was run: as §1

hCA VB = hCA VB (Homo sapiens, UniProt Q9Y2D0)
How it was run: as §1

mCA XV = molecular target: T1, mCA XV (Mus musculus, UniProt Q99N23)
T1 sequence (Q99N23 19-324): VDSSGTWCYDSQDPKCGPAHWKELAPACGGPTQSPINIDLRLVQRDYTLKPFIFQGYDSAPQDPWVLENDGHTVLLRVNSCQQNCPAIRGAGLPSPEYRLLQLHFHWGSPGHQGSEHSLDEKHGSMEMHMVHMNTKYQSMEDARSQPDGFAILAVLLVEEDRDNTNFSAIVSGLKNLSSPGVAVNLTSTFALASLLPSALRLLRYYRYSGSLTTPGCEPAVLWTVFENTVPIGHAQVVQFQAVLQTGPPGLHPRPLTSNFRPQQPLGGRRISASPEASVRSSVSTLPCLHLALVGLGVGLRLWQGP
How it was run: as §1

hCA XIII = hCA XIII (Homo sapiens, UniProt Q8N1Q1)
How it was run: as §1

Chain of hCA I (P00915 2-261): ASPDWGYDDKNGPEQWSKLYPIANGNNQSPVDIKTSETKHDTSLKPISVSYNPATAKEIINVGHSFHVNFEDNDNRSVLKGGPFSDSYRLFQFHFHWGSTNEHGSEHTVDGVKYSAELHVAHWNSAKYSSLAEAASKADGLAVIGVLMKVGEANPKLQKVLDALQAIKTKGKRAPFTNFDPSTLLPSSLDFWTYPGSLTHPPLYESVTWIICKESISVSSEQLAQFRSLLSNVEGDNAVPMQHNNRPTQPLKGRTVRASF
Chain of hCA VA (P35218 39-305): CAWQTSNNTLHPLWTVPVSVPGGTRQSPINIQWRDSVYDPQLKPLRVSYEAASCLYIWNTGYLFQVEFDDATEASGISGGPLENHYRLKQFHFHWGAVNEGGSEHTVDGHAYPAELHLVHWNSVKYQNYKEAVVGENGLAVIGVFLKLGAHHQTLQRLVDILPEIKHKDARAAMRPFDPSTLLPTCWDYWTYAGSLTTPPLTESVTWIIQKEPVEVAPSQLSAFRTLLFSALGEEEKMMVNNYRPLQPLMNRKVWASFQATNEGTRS
Chain of hCA IV (P22748 19-284): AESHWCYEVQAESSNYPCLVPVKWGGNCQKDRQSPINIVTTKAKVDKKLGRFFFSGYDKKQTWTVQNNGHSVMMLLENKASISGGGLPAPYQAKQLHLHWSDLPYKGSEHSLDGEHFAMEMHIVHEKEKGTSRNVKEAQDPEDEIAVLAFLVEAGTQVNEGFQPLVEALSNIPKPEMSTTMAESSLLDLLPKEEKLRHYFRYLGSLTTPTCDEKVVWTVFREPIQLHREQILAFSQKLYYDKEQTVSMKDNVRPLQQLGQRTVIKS
Chain of hCA VB (Q9Y2D0 34-317): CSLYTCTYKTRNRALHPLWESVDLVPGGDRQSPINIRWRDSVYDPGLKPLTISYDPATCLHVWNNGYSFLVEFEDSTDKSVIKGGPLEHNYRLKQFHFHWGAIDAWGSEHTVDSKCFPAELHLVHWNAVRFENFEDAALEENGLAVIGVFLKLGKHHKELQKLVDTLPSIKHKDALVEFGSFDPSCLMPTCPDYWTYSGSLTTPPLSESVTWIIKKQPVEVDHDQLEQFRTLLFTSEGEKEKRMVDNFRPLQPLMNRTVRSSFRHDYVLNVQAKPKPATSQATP
Chain of hCA VI (P23280 18-308): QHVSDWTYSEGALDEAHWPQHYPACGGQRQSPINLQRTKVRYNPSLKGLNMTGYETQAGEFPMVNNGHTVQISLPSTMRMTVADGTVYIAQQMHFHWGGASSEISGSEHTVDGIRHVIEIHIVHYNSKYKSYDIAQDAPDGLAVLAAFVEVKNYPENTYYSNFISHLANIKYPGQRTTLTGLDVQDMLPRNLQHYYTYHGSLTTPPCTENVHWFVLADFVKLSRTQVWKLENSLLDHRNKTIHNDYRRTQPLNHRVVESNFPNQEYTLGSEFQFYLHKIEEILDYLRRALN
Chain of hCA VII (P43166 whole entry): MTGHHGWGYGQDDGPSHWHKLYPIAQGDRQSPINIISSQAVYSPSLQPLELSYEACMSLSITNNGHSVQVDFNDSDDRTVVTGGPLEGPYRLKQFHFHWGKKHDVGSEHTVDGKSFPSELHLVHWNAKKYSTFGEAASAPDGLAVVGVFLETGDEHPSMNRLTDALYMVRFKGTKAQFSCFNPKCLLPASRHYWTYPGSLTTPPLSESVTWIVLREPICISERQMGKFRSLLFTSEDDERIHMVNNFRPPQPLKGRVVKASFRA
Chain of hCA XII (O43570 25-354): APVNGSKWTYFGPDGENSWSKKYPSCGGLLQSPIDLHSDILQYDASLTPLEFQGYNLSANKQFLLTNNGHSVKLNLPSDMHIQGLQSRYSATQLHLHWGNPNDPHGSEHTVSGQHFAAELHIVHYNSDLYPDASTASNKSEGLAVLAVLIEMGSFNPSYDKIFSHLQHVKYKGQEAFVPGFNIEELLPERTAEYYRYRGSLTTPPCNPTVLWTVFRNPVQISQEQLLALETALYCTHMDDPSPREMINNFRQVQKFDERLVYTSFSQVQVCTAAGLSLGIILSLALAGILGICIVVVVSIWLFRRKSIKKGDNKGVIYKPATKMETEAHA
Chain of hCA III (P07451 2-260): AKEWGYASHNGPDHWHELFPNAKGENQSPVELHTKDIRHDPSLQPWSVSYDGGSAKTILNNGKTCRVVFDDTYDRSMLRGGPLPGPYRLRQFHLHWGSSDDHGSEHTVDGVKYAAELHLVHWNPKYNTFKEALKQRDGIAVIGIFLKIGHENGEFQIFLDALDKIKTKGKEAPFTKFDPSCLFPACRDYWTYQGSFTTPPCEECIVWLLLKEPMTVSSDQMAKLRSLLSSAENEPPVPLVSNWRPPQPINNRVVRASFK
Chain of hCA XIII (Q8N1Q1 whole entry): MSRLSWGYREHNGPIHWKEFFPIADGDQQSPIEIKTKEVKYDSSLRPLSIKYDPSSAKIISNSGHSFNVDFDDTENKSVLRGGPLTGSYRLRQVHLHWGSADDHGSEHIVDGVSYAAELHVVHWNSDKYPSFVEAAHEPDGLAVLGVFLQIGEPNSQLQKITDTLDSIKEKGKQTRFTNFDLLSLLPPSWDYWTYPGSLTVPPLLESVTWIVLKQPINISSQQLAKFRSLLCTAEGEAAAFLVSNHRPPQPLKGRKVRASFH

SMILES	Ki (hCA IX)	Ki (hCA IV)	Ki (hCA VII)	Ki (hCA II)	Ki (hCA VI)	Ki (hCA III)	Ki (hCA VA)	Ki (hCA XII)	Ki (hCA I)	Ki (hCA VB)	Ki (mCA XV)	Ki (hCA XIII)
On1ccccc1=S [compound 4, 1,2-HOPTO]	9.2 µM	4.4 µM	3.6 µM	4.1 µM	3.6 µM	7.5 µM	4 µM	4.8 µM	9.4 µM	3.8 µM	4.7 µM	10.8 µM
Cc1occc(=O)c1O [compound 1, maltol]	9.5 µM	4.3 µM	3.4 µM	3.6 µM	3.5 µM	9.5 µM	4.6 µM	4 µM	9.1 µM	4.3 µM	2.8 µM	10.4 µM
Cc1occc(=S)c1O [compound 2, thiomaltol]	10 µM	4.6 µM	3.6 µM	4 µM	3.2 µM	8.4 µM	4.2 µM	4.5 µM	8.3 µM	4 µM		10.4 µM
